DDE Tn6 FP inh = inhibitors of Tn6 peptide binding to fibrin DD(E), primary screen, biochemical, fluorescence polarization, human fibrin, Tn6 probe; Fibrinogen beta chain (Homo sapiens), P02675; Fibrin DD(E) TRITC-Tn6 fluorescence polarization displacement; inhibition, % at 8.3 µM; 0.21% of 370,000 active; AID 720509, 2013;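 active means inhibition above a per-campaign cutoff: mean of compounds within control limits plus 3 SD, cut at about 15% in these data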;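 further: 0% = median of all compound wells on the plate and 100% = blocking peptide control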
SKN-1 block = suppressors of acrylamide-induced Pgst-4::GFP reporter in worms, primary screen, SKN-1 inhibitor project, whole organism, uHTS, GFP/RFP fluorescence ratio, strain VP596; C. elegans VP596 Pgst-4::GFP/RFP ratio, 24 h; inhibition, % at 21.8 µM; 0.49% of 360,000 active;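 active means interference check ratio from 0.5 to 1.5 plus GFP to RFP signal ratio inhibition reaching or exceeding a fixed threshold, cut at about 30% in these data, passing the limit was not always enough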
DDE Tn7 FP inh = inhibitors of Tn7 peptide binding to fibrin DD(E), primary screen, biochemical, fluorescence polarization, human fibrin, Tn7 probe; inhibition, % at 8.3 µM; FP displacement of FITC-Tn7 peptide from fibrin DD(E); 0% = median of compound wells per plate; 0.13% of 370,000 active;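 active means inhibition above the mean of compounds falling within the control limits plus 3 SD of them, cut at about 14% in these data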;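 further: 0% = plate median of compound wells and 100% = 10 µM Aha-Tn7 peptide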
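Assay system: Fibrin-DD(E) protein isolated from polymerized human fibrin clots; read-out basis: percent inhibition; medium: Tris/NaCl/CaCl2 buffer, pH 7.8; signal: FP measurement; incubation: 10 min plus 3 h, room temperature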
Neddyl block = inhibitors of cullin neddylation, primary screen, biochemical, TR-FRET, uHTS, NAE and Ubc12; 0.58% of 360,000 active; NEDD8-conjugating enzyme Ubc12 (Homo sapiens) + NEDD8-activating enzyme E1 regulatory …; AID 651699, 2012; calls only at 25 µM; in the data active means inhibition above about 36%
Target sequence (P61081 whole entry, looked up): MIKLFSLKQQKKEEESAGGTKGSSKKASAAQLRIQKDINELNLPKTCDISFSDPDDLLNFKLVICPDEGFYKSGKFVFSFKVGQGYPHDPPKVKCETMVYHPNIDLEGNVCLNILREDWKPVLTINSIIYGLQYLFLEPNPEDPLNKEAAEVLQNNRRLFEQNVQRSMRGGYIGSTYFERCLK
Target sequence (Q13564 whole entry, looked up): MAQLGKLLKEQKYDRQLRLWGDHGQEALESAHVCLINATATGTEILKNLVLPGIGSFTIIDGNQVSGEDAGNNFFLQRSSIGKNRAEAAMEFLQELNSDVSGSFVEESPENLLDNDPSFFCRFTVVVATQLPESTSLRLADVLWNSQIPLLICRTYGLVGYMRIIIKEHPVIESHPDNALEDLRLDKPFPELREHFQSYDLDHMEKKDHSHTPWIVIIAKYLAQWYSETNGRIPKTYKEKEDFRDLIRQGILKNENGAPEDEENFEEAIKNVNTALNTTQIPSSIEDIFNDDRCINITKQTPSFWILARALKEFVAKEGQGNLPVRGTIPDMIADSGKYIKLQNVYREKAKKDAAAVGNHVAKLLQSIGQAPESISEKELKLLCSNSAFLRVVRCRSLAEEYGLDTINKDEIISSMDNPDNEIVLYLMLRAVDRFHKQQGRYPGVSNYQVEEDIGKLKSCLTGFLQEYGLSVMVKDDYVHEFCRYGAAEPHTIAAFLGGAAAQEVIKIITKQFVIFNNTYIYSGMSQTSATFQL
proKLK7 act = proKLK7 zymogen activators, primary screen, biochemical, fluorescence intensity | Kallikrein-7 (Homo sapiens), P49862 | AID 652039, 2013 | purified proKLK7, EDANS-DABCYL substrate fluorescence; 100% is mature enzyme control, 0% vehicle | activation, % at 7 µM | 0.9% of 370,000 active;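 active means activation above the mean of all tested compounds plus 3 SD, computed per campaign excluding outliers beyond control limits, cut at about 13% in these data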
MT1-MMP act inh = blockers of MT1-MMP proenzyme processing, primary screen, HT1080 RFP-PRO-GFP cells, GFP/RFP fluorescence; Matrix metalloproteinase-14 (Homo sapiens), P50281; GFP/RFP ratio fluorescence, overnight; percent of plate control window, DMSO zero; GFP/RFP ratio change, % at 20 µM; 0.061% of 360,000 active;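 active means GFP/RFP ratio change of at least 30% with cell ATP level not reduced by more than half and red fluorescence within 50% of control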
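Test system: HT1080 RFP-PRO-GFP cells; Benchmarks: DMSO and RFP-L50D-GFP cell wells; Timing: cells overnight before dosing, compound overnight, 37 °C, 5% CO2; Compound: one 20 µM compound dose with 1% DMSO; Read-out: GFP/RFP fluorescence ratio.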
Neddyl inh conf = blockade of NEDD8 conjugation to cullin – biochemical, TR-FRET, single concentration, confirmation; shares compounds with Neddyl block; TR-FRET cullin neddylation biochemical assay; calls only at 25 µM; 13% of 1,800 active; in the data active means inhibition above about 40%;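 further: neddylation substrate is the cullin 1 ring ligase complex with SKP2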
* hit, by the source's call; i = inactive; / = no result given; + = active, no number. An excerpt weighted towards active compounds, which were near 2.2% of everything screened.

SMILES	DDE Tn6 FP inh	SKN-1 block	DDE Tn7 FP inh	Neddyl block	proKLK7 act	MT1-MMP act inh	Neddyl inh conf
c1ccc(-c2cc3c(-n4cccc4)ncnc3o2)cc1	-0.6	8.6	0.4	+	-0.9	-5.4	i
O=C(N/N=C/c1sc(N2CCOCC2)nc1-c1ccccc1)c1ccc(O)cc1	-14.3	-2.4	1.9	+	7.1	12.1	+
COC(=O)/C(=C\c1ccc2c(c1)c1ccccc1n2C)NC(=O)c1ccccc1	0.4	-5.7	7.5	+	-7.8	3.9	i
COc1ccc(/C=N/NC(=O)c2sccc2C)c2ccccc12	-1.7	4.0	-0.3	+	-0.5	2.8	i
CCOc1ccc2[nH]c3ncccc3c(=O)c2c1	-8.8	-0.9	-3.0	+	7.1	5.4	+
O=C(COc1ccccc1[N+](=O)[O-])NCC1COc2ccccc2O1 (stereo unspecified)	3.7	0.5	-8.2	i	-0.5	4.9	/
CN(C)S(=O)(=O)c1cccc(C(=O)N=C2N=C3C=CC(Cl)=CN3Cc3ccccc32)c1	-3.1	56.6*	-1.4	i	0.6	-2.9	/
COC(=O)C1CCN(C(=O)COC(=O)c2cc(-c3ccccc3)nc3ccc(OC)cc23)CC1	/	-14.6	/	/	/	29.0	/
CC(=O)C1C(c2ccccc2)c2c(noc2C)CC1(C)O (stereo unspecified)	-3.0	-0.8	6.7	i	0.3	2.5	/
S=c1[nH]nc(-c2cc(-c3ccccc3)n[nH]2)n1/N=C/C=C/c1ccco1	7.0	10.1	0.6	+	0.2	-6.3	i
Cc1ccc(CN2CCN(C(=O)CCc3ccccc3)CC2)cc1	-3.3	21.7	-4.2	i	-0.1	3.1	/
NS(=O)(=O)c1ccc(NC(=O)COc2ccc(C(=O)c3ccc(F)cc3)cc2)cc1	24.0*	1.8	1.2	i	-0.5	-8.9	/
CCOC(=O)/C=c1\s/c(=C\c2ccc3c(c2)OCCO3)c(=O)n1CC(=O)NCC1CCCO1 (stereo unspecified)	-6.2	11.3	1.9	+	-1.6	-4.7	i
COc1ccc(/C=N/c2oc(C)c(C)c2C#N)c(OC)c1	-1.8	0.1	4.0	i	-0.9	2.5	/
CSc1ccc(/C=N/NC(=O)c2ccc(-n3cnnn3)cc2)cc1	0.1	1.1	8.5	+	0.5	4.3	i
COc1cccc(/C=N/Nc2snc(SC)c2C#N)c1	-1.7	-28.4	11.7	i	-0.3	1.4	/
COc1ccccc1C(=O)N(CCN(C)C)c1nc2cc(C)cc(C)c2s1	4.3	-5.7	-0.6	i	0.6	-4.3	/
CC(=NNC(=O)COc1cccc(C)c1)c1cccnc1	-7.5	-16.6	-8.5	i	-0.3	0.3	/
CCOC(=O)C1=C(C)NC(C)=C(C(=O)OCC)C1C(=O)OCC(=O)NC1CCCCC1	-1.4	-5.1	2.0	+	3.4	-1.4	i
Fc1ccc(N2CCN(c3cnc4ccccc4n3)CC2)cc1	1.3	63.0*	3.5	i	0.1	-0.1	/
CCOC(=O)c1sc(-c2cccs2)nc1C	-0.7	30.7	-9.7	+	-1.1	-3.1	i
N#Cc1ccc(NC(=O)c2cc(=O)c3ccccc3o2)cc1	-1.4	13.3	-0.7	+	-0.2	-2.1	i
COc1ccc2oc(=O)c(-c3nc4ccccc4o3)cc2c1	5.0	-14.6	6.2	+	-6.5	-14.6	+
O=C(CN1CCN(S(=O)(=O)N2CCCCC2)CC1)Nc1cc(Cl)cc(Cl)c1	-3.7	36.9*	1.1	i	1.3	3.1	/
COc1ccc(-c2nc3c4ccccc4ccn3c2CN2CCCCC2)cc1OC	5.5	-3.6	5.6	+	0.3	-2.5	i
SMILES	DDE Tn6 FP inh	SKN-1 block	DDE Tn7 FP inh	Neddyl block	proKLK7 act	MT1-MMP act inh	Neddyl inh conf
NC(=S)N/N=C/c1ccccc1OC(=O)/C=C/c1ccccc1	-6.7	-9.4	2.4	i	1.8	2.9	/
CC(C)OC(=O)/C(=C/c1ccc2c(c1)c1ccccc1n2C)NC(=O)c1ccccc1	-3.5	5.4	1.7	+	-13.1	-1.0	i
CCCCN(C)S(=O)(=O)c1ccc(C(=O)Nc2nnc(C3=COCCO3)o2)cc1	-2.2	-15.3	-5.5	i	0.0	-1.9	/
CCN(CC)CCN(C(=O)c1ccc([N+](=O)[O-])cc1)c1nc2c(OC)cccc2s1	2.1	2.4	-5.7	i	-0.1	3.7	/
CC1CCCCC1NC(=O)c1c(O)nc2ccccn2c1=O (stereo unspecified)	3.8	-12.8	0.3	+	1.5	-1.6	i
O=C1NC(c2ccc3c(c2)OCO3)Oc2ccccc21 (stereo unspecified)	0.4	-5.3	-0.3	+	-4.0	1.7	i
CN(C)S(=O)(=O)c1cccc2c1C(=O)c1ccccc1C2=O	-5.4	-2.7	-5.0	i	1.3	0.9	/
Cc1ccc(C)c2[nH]c(=O)c(C(c3nnnn3Cc3ccccc3)N3CCc4ccccc4C3)cc12 (stereo unspecified)	-8.8	-5.0	0.1	i	5.5	-13.3	/
O=C(Cc1ccc(Cl)cc1)NNC(=S)NC(=O)c1cccs1	-3.2	-2.2	-3.3	+	0.6	2.9	i
CCC(=O)N/C(N)=N/c1nc(C)c2cc(OC)ccc2n1	-0.6	6.6	1.5	+	11.5	-13.6	+
COC(=O)C1SCC2C(=O)N(Cc3ccc(Cl)cc3)CC(=O)N21 (stereo unspecified)	-0.9	-0.6	-6.8	i	-0.2	0.2	/
O=C(Cn1nc(-c2cccs2)ccc1=O)Nc1ccc(Br)cc1	-1.1	4.1	-3.7	i	0.5	4.0	/
CN(C)/C=N/c1nc2nccc(-c3ccccn3)n2n1	7.1	6.4	-2.9	/	12.1	1.7	/
Cc1ccnc(NS(=O)(=O)c2ccc(NC(=O)COc3ccccc3)cc2)n1	4.4	-1.4	0.9	i	0.2	-1.1	/
COc1ccc(C(=O)/C=C/Nc2ccccn2)c(OC)c1	-4.8	-10.9	2.0	i	3.1	1.7	/

Assay outcomes (PubChem BioAssay)
